Here are results for 8 molecules from ChEMBL document CHEMBL2146477, “Antimicrobial Activity of Adenine-Based Inhibitors of NAD(+)-Dependent DNA Ligase” (ACS Med Chem Lett, 2012).

pIC50: −log10 of the molar value. In brackets after ≈: the same amount, converted by molar mass.

In test [1] the test system is Haemophilus influenzae. The test can be described thus: Ratio of MIC for AcrABTolC deficient Haemophilus influenzae HIN101 to MIC for Haemophilus influenzae HIN102 overexpressing LigA. Format: functional. The procedure, abridged: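 MICs for parental HIN101 and isogenic LigA-overexpressing HIN102 were each run in duplicate on different days, up to 64 μg/mL, using geometric-mean values. A difference of at least 4-fold on both occasions was taken to mean the LigA mode of action in the parental strain.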

Test [2] has as its system Streptococcus pneumoniae. Kind of test: Antibacterial activity against Streptococcus pneumoniae SPN100 by NCCLS broth microdilution method. Format: functional.
Test [3] has as its system Haemophilus influenzae. Kind of test: Antibacterial activity against AcrABTolC deficient Haemophilus influenzae HIN101 by NCCLS broth microdilution method. Format: functional. (Dilution methods test growth across graded concentrations, often in twofold steps.)
Test [4] in a line: Inhibition of NAD-dependent LigA in AcrABTolC deficient Haemophilus influenzae HIN101 after 20 mins by FRET assay. Summed up: (§1)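 LigA enzyme assay with NAD+ at a low multiple of its Km (around 1–10 μM). Percent inhibition was measured at 2-fold serial dilutions of compound, and IC50 was interpolated. The reported value is the geometric mean of at least 2 determinations.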
Test [5] can be described thus: Inhibition of NAD-dependent LigA in Streptococcus pneumoniae SPN100 after 20 mins by FRET assay. The procedure, abridged:
as §1

Test [6] has as its system Haemophilus influenzae. The test can be described thus: Antibacterial activity against Haemophilus influenzae HIN102 overexpressing LigA by NCCLS broth microdilution method. Format: functional. The procedure, abridged:
(§2)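 MIC measured on the LigA-overexpressing strain, in duplicate on different days. The reported MIC is the geometric mean of the two. The maximum test concentration was 64 μg/mL.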

Test [7] relates to Streptococcus pneumoniae. The test can be described thus: Ratio of MIC for Streptococcus pneumoniae SPN102 to MIC for Streptococcus pneumoniae SPN100.
In test [8] the test system is Streptococcus pneumoniae. Kind of test: Antibacterial activity against Streptococcus pneumoniae SPN102 overexpressing LigA by NCCLS broth microdilution method. Format: functional. The procedure, abridged: as §2

Broadly, the pIC50 is −log10 of the IC50, conventionally taken in molar units. Consider `Nc1nc(OC2CCC3CCCCC3C2)nc2c1ncn2C1CCCO1` (stereo not given), for which the Ratio with Haemophilus influenzae [1] was found to be 16. The MIC in the test on Streptococcus pneumoniae [2] came out at 2 µg/mL (≈ 5.6 µM); in the test on Haemophilus influenzae [3], 8 µg/mL (≈ 22.4 µM); against Haemophilus influenzae [6], 8 µg/mL (≈ 22.4 µM). Besides, the pIC50 in test [4] was 6.07; in test [5] it was 7.22.
`C[C@H]1O[C@@H](n2cnc3c(N)nc(OC4CCC5CCCCC5C4)nc32)[C@H](O)[C@@H]1O` (stereo not given in full): the Ratio in the test with Haemophilus influenzae [1] is given as 16. Also, the MIC in the test with Streptococcus pneumoniae [2] was 0.5 µg/mL (≈ 1.24 µM); against Haemophilus influenzae [3], 8 µg/mL (≈ 19.8 µM); against Haemophilus influenzae [6], 32 µg/mL (≈ 79.3 µM). For the same molecule, the pIC50 in test [4] is 6.59; in test [5], 7.40.
With `C[C@H]1O[C@@H](n2cnc3c(N)nc(OCC45CC6CC(CC(C6)C4)C5)nc32)[C@H](O)[C@@H]1O`, the MIC in the test on Streptococcus pneumoniae [2] came out at 2 µg/mL (≈ 4.81 µM); against Haemophilus influenzae [3], 32 µg/mL (≈ 77 µM). Moreover, the pIC50 was 5.77 in test [4] and 6.70 in test [5].
On the same counts, the results for `Nc1nc(OC2CCC3CCCCC3C2)nc2c1ncn2[C@@H]1O[C@H](CO)[C@@H](O)[C@H]1O` (stereo not given in full) are 1 µg/mL (≈ 2.38 µM), 16 µg/mL (≈ 38.1 µM), 6.40 and 7.10.
On the same counts, the results for `C[C@H]1O[C@@H](n2cnc3c(N)nc(OC4CCCC4)nc32)[C@H](O)[C@@H]1Oc1ccccc1` are 2 µg/mL (≈ 4.86 µM), 64 µg/mL (≈ 156 µM), 5.89 and 7.30.
Take `Nc1nc(OC2CCCC2)nc2c1ncn2[C@@H]1O[C@H](CO)[C@@H](F)[C@H]1O`: the Ratio came to 16 in the test on Haemophilus influenzae [1] and 64 in the test on Streptococcus pneumoniae [7]. Besides, the MIC with Streptococcus pneumoniae [2] is 4 µg/mL (≈ 11.3 µM); against Haemophilus influenzae [3], 8 µg/mL (≈ 22.6 µM); with Streptococcus pneumoniae [8], > 64 µg/mL; against Haemophilus influenzae [6] it was > 64 µg/mL. The figures for the pIC50 in test [4] and in test [5] were 6.52 and 7.00, respectively.
As to `C[C@H]1O[C@@H](n2cnc3c(N)nc(OC4CCCC4)nc32)[C@H](O)[C@@H]1CC1CCCCC1`, the MIC in the test with Streptococcus pneumoniae [2] and with Streptococcus pneumoniae [8] was 16 µg/mL (≈ 38.5 µM) each time. In the test with Streptococcus pneumoniae [7], the Ratio came out at 64. Besides, the pIC50 in test [5] was 6.52.
As to `Nc1nc(OC2CCC3CCCC3C2)nc2c1ncn2C1CCCO1` (stereo not given), the MIC was found to be 4 µg/mL (≈ 11.6 µM) against Streptococcus pneumoniae [2] and 32 µg/mL (≈ 93.2 µM) against Streptococcus pneumoniae [8]. In the test on Streptococcus pneumoniae [7], the Ratio worked out at 64. Moreover, the pIC50 in test [5] is 6.70.
